Reference: ChEMBL document CHEMBL2176946, “An anthraquinone scaffold for putative, two-face Bim BH3 α-helix mimic” (J Med Chem, 2012)
pIC50, pKi: −log10 of the molar value. The source made the active and inactive calls. No cut-off for these calls is given here.

How the values were obtained:
[1] = biological target: T1, Induced myeloid leukemia cell differentiation protein Mcl-1 (Homo sapiens, UniProt Q07820); assay: Binding affinity to Mcl-1 after 30 mins by florescence polarization assay
Summary of the method: (§1)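 Fluorescence polarization binding assay against Mcl-1 and Bcl-2 proteins.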

[2] = biological target: Apoptosis regulator Bcl-2 (Homo sapiens, UniProt P10415); assay: Binding affinity to Bcl-2 after 30 mins by florescence polarization assay; summary of the method: as §1
Chain of Apoptosis regulator Bcl-2 (P10415 whole entry): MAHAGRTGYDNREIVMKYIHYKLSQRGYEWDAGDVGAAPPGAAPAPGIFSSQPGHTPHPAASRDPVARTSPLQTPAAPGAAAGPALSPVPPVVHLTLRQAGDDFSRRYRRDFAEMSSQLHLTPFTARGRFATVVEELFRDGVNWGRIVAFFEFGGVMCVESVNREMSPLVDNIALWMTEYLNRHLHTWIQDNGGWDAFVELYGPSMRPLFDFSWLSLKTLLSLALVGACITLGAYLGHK

[3] = Cytotoxicity against human NCI-H1688 cells by MTT assay; type: functional, cell-based
MCF7 [4] = assay: Induction of necrosis in human MCF7 cells at 10 uM after 12 to 24 hrs by Annexin V-FITC/PI staining based flow cytometry; type: functional, cell-based
HEK293 = assay: Cytotoxicity against human HEK293 cells by MTT assay; type: cell-based
MCF7 [5] = assay: Cytotoxicity against human MCF7 cells by MTT assay; type: functional, cell-based
K562 = assay: Cytotoxicity against human K562 cells by MTT assay; type: functional, cell-based
SMMC-7721 = assay: Cytotoxicity against human SMMC7721 cells by MTT assay; type: functional, cell-based
MCF7 [6] = assay: Induction of apoptosis in human MCF7 cells at 10 uM after 12 to 24 hrs by Annexin V-FITC/PI staining based flow cytometry; type: functional, cell-based
U-937 = assay: Cytotoxicity against human U937 cells by MTT assay; type: functional, cell-based
MCF7 [7] = assay: Cytotoxicity against human MCF7 cells transfected with Bax/Bak shRNA assessed as cell viability after 48 hrs by MTT assay; type: functional, cell-based
Summary of the method: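 MCF-7 cells transfected with nonspecific shRNA or Bax/Bak shRNA, treated 48 h with graded doses of compound. Viability read by MTT assay.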

Nucleic Acid = assay: Induction of DNA damage in Escherichia coli pBR322 at 100 uM after 2 hrs by agarose gel electrophoresis; type: functional
[8] = biological target: T1, Induced myeloid leukemia cell differentiation protein Mcl-1; assay: Binding affinity to Mcl-1 in ABT737-resistant human Nalm-6 cells assessed as disruption of Mcl-1/Bak at 5 uM after 12 to 24 hrs by coimmunoprecipitation assay; type: cell-based
Summary of the method: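 Nalm-6 cells (ABT737-resistant) incubated with 5 μM compound for 12 or 24 h. Total cell lysates immunoprecipitated with anti-Bcl-2 or anti-Mcl-1 antibody. Precipitates and lysates resolved by SDS-PAGE and Western blotted with anti-Bcl-2, anti-Bax, anti-Mcl-1 and anti-Bak antibodies.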

HeLa = assay: Cytotoxicity against human HeLa cells by MTT assay; type: functional, cell-based

T1 sequence (Q07820 whole entry): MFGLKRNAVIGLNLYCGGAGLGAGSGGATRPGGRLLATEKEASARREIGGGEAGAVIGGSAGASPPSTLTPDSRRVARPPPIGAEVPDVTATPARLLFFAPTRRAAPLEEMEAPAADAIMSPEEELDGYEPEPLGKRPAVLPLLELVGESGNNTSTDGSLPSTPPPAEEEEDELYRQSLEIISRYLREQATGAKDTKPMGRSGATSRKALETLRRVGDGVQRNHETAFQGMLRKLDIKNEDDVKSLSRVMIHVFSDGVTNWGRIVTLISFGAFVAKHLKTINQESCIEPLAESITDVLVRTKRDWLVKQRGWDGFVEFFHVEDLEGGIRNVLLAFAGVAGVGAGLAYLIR

Row | pKi [1] | pKi [2] | SMILES | further results
1 | 6.51 | 6.38 | O=C1c2ccccc2C(=O)c2cc(O)c(O)cc21 | –
2 | 6.57 | 6.23 | O=C1c2ccccc2C(=O)c2c1cc(O)c(O)c2O | –
3 | 7.89 | 7.62 | CC(C)c1ccc(Sc2ccc3c(c2)C(=O)c2cc(O)c(O)cc2C3=O)cc1 | pIC50 [3]: 5.36; Activity (MCF7 [4]): inactive; pIC50 (HEK293): 4.30; pIC50 (MCF7 [5]): 5.21; pIC50 (K562): 5.49; pIC50 (SMMC-7721): 5.16; Activity (MCF7 [6]): Active; pIC50 (U-937): 5.39; Activity (MCF7 [7]): inactive; Activity (Nucleic Acid): inactive; Activity [8]: Active; pIC50 (HeLa): 5.28
4 | 7.25 | 7.06 | O=C1c2ccc(Sc3ccc(Br)cc3)cc2C(=O)c2cc(O)c(O)cc21 | –
5 | 7.28 | 7.15 | O=C1c2ccc(Sc3ccccc3)cc2C(=O)c2cc(O)c(O)cc21 | –
6 | 7.42 | 7.36 | Cc1ccc(Sc2ccc3c(c2)C(=O)c2cc(O)c(O)cc2C3=O)cc1 | –
7 | 5.64 | 5.77 | O=C1c2ccccc2C(=O)c2c(O)cc(O)cc21 [XANTHOPURPURIN] | –
8 | 6.97 | 6.88 | O=C1c2ccc(Br)cc2C(=O)c2cc(O)c(O)cc21 | –
9 | 5.79 | 5.94 | O=C1c2ccccc2C(=O)c2c1ccc(O)c2O [ATHRAQUINONES A] | –
